For experiment [1], the species on record is Mus musculus. Kind of experiment: Antitumor activity in CD-1 female mouse skin Papilloma assay. It is filed as functional. The gist of the method: (§1)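 CD-1 female mice. Initiation with DMBA (0.2 μmol in 0.2 mL acetone) on shaved dorsal skin. Promotion began 14 days later with TPA (10 nmol in acetone) twice weekly. Retinoid applied topically in 0.2 mL acetone to the same area. Dose-response used 137.7/135.7, 45.9, 15.3 or 5.1 nmol. Papillomas counted per mouse at day 83–89 after promotion start. Tumor-free mice also recorded. ED50 derived from the dose-response.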

Experiment [2] addresses T1, Retinoic acid receptor alpha (Mus musculus) (UniProt P11416).
T1 sequence (whole entry): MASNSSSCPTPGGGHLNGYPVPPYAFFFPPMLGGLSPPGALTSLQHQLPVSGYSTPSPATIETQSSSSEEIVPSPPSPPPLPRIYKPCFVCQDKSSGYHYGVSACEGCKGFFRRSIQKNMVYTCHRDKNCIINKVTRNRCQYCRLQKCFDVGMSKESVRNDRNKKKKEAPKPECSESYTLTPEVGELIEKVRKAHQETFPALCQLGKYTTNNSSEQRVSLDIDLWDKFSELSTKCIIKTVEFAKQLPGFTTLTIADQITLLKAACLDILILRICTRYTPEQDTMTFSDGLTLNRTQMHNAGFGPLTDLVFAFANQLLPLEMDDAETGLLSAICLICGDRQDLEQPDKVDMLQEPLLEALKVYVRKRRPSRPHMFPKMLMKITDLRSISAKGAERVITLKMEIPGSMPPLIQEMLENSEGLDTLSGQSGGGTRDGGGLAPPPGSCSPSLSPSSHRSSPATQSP
Kind of experiment: Inhibition of [3H]-retinoic acid binding to murine retinoic acid receptor RAR alpha. Set-up: concentration or dose not given beside the values. The note with it: concentration not given here. The gist of the method:
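RARα binding: inhibition of tritiated retinoic acid binding by a 200-fold molar excess of unlabeled retinoid, expressed as percent inhibition.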

The species named for experiment [3] is Mus musculus. The experiment can be described thus: Antitumor activity in CD-1 female mouse skin Papilloma assay at 15.3 nmol dose. Format: functional. The gist of the method:
as §1

For experiment [4], the species on record is Mus musculus. Kind of experiment: Antitumor activity in CD-1 female mouse skin Papilloma assay at 135.7 nmol dose. Format: functional. The method in brief: as §1
The species named for experiment [5] is Mus musculus. The experiment can be described thus: Antitumor activity in CD-1 female mouse skin Papilloma assay at 45.9 nmol dose. It is filed as functional. The gist of the method:
as §1

For experiment [6], the species on record is Mus musculus. Kind of experiment: Antitumor activity in CD-1 female mouse skin Papilloma assay at 5.1 nmol dose. Format: functional. The gist of the method:
as §1

The results in this text go back to ChEMBL document CHEMBL1145036, “Inhibition of papilloma formation by analogues of 7,8-dihydroretinoic acid” (2003).

Molecules are shown by their SMILES. Several values for one entry are separate records, joined by “and”; a condition that tells them apart may be missing. Equal values may be shown once.

As a reminder, the inhibition is the drop in the measured response relative to a control, in per cent. `CC(/C=C/C=C(\C)COc1ccc(F)cc1C)=C\C(=O)O` displayed an ED50 in experiment [1] of 45.9 nmol. Moreover, the inhibition in experiment [2] stood at 0%.

For `COc1ccc(OC/C(C)=C/C=C/C(C)=C/C(=O)O)c(C(C)(C)C)c1`, the ED50 in experiment [1] was > 100 nmol. In addition, the inhibition in experiment [2] worked out at 25%.

On to `COC(=O)/C=C(C)/C=C/C=C(\C)C(=O)Nc1ccc(C(C)(C)C)cc1C(C)(C)C`, for which the ED50 in experiment [1] is > 100 nmol.

In the case of `CC1=C(/C=C/C(C)=C/C=C/C(C)=C/C(=O)O)C(C)(C)CCC1` [TRETINOIN], the Control in experiment [3] stood at 8%. The same compound gave an ED50 in experiment [1] of 5.2 nmol.

For `CC(/C=C/C=C(\C)COc1c(C)cc(C)cc1C)=C\C(=O)O`, the ED50 in experiment [1] is 60 nmol. The compound also registered an inhibition in experiment [2] of 30%.

For the compound `CC(/C=C/C=C(\C)COc1c(Cl)cc(F)cc1Cl)=C\C(=O)O`, the ED50 in experiment [1] is > 100 nmol.

In experiment [1], `CCOC(=O)/C=C(C)/C=C/C=C(C)/C=C/c1c(C)cc(OC)c(C)c1C` [ETRETINATE] displayed an ED50 of 7.2 nmol.

As to `CC(/C=C/C=C(\C)COc1cc(C)cc(C)c1C)=C\C(=O)O`, the Control in experiment [3] stood at 66%; in experiment [4], 10%; in experiment [5] it was 36%; in experiment [6], 89%. Besides, the No. of tumors/mouse in experiment [3] is 22 and 9.2; in experiment [5] it was 15 and 5; in experiment [6] it was 29 and 12.4. Further, the ED50 in experiment [1] is 27 nmol. In experiment [2], this compound yielded an inhibition of 30%.

In the case of `CC(/C=C/C=C(\C)C(=O)Nc1c(C)cc(C)cc1C)=C\C(=O)O`, the ED50 in experiment [1] was > 100 nmol.

`CC(/C=C/C=C(\C)C(=O)Nc1c(C)cc(C(C)(C)C)cc1C(C)(C)C)=C\C(=O)O` returned an inhibition in experiment [2] of 15%.

Take `CC(/C=C/C=C(\C)COc1ccc(C(C)(C)C)cc1C(C)(C)C)=C\C(=O)O`: in experiment [1], the ED50 is > 45.9 nmol. In experiment [2], this compound registered an inhibition of 5%.

`CC(/C=C/C=C(\C)C(=O)Nc1ccc(C(C)(C)C)cc1C(C)(C)C)=C\C(=O)O`: the ED50 in experiment [1] was > 100 nmol. Moreover, in experiment [2], the inhibition stood at 0%.

As to `COc1cc(NC(=O)/C(C)=C/C=C/C(C)=C/C(=O)O)cc(OC)c1`, in experiment [1], the ED50 is > 45.9 nmol.
